Target: SSTR2 (Rattus norvegicus, UniProt P30680)
Format: binding
Conditions: Re-cyclized analogues, in vitro, AR42J cells
How it was run: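 Trypsinized rat AR42J pancreatic carcinoma cells, 2 × 10⁶/well in RPMI 1640, were incubated 2 h at 37 °C (5% CO₂) with HPLC-purified ¹¹¹In-DOTA-TIDE (0.2 μCi/well) and test compound at 10⁻⁴ to 10⁻¹³ M, in triplicate. Cells were pelleted, washed three times with 4 °C medium, and counted for γ radioactivity. IC₅₀ was taken from sigmoidal fits of % bound tracer vs log concentration.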

Sequence of SSTR2 (P30680 whole entry): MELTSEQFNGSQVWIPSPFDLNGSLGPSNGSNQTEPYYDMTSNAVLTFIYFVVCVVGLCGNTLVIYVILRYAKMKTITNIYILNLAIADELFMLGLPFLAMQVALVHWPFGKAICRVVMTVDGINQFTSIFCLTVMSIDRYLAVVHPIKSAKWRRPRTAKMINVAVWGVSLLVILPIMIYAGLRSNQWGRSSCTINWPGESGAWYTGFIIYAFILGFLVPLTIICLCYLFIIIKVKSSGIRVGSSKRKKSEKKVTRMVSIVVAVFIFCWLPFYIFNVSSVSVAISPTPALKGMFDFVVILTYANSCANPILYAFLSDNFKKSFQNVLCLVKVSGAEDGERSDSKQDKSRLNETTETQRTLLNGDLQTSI

For “Ac-Cys-Cys-Tyr-DTrp-Lys-Thr-Cys-Thr(OH) [analogue 4]”, the “affinity toward somatostatin subtype 2 receptors (in words)” value was “moderate affinity”.

— PMC2901243 (Nuclear medicine and biology, 2010)
